5 compounds from ChEMBL document CHEMBL2150886, “Synthesis of [3β-acetoxy-urs-12-en-28-oyl]-1-monoglyceride and investigation on its anti tumor effects against BGC-823” (Bioorg Med Chem, 2011) can be followed below.

Data set [1] in a line: Cytotoxicity against human GES-1 cells incubated for 48 hrs by MTT assay. The data set is classed as cell-based. As to conditions: GES1, 48 h. The gist of the method:
(§1)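 Cells were grown in RPMI-1640 with 10% heat-inactivated FCS at 37 °C under 5% CO₂, seeded at 5 × 10³ per well and left 24 h. Compounds in DMSO were diluted in medium to 0.5% final DMSO; controls received 0.5% DMSO. Exposure was 24–72 h, followed by MTT for 4 h, formazan dissolved in DMSO, and A570. Six wells per sample; IC₅₀ taken at 50% inhibition; ≥3 repeats.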

The test system of data set [2] is BGC-823. Nature of the data set: Cytotoxicity against human BGC823 cells by MTT assay. The data set is classed as functional, cell-based. The gist of the method:
as §1

Another data set deals with HepG2. Nature of the data set: Cytotoxicity against human HepG2 cells incubated for 48 hrs by MTT assay. It is filed as functional, cell-based. As to conditions: HepG2, 48 h. In short, it runs like this:
as §1

The test system of a further data set is HT-29. As to the kind of experiment: Cytotoxicity against human HT-29 cells incubated for 48 hrs by MTT assay. As to conditions: HT-29, 48 h. The data set is classed as functional, cell-based. In short, it runs like this: as §1
Data set [3] deals with Mus musculus. Nature of the data set: Toxicity in human BGC823 cells xenografted nude mouse assessed as body weight changes at 8 mg/kg, iv treated 2 times on day 1 and day 4 post tumor implant (reference value: 20.58 +/- 1.35 grams). The data set is classed as organism-based, BGC-823. More on the design: dose 8 mg/kg, route intravenous. Conditions: in vivo.
The test system of data set [4] is Mus musculus. Nature of the data set: Toxicity in human BGC823 cells xenografted nude mouse assessed as body weight changes at 8 mg/kg, iv treated 5 times on day 1, 4, 7, 10 and day 13 post tumor implant (reference value: 20.21 +/- 1.83 grams). It is filed as organism-based, BGC-823. More on the design: dose 8 mg/kg, route intravenous. As to conditions: in vivo.

Data set [5] deals with Mus musculus. As to the kind of experiment: Toxicity in human BGC823 cells xenografted nude mouse assessed as body weight changes at 8 mg/kg, iv treated 4 times on day 1, 4, 7 and 10 post tumor implant (reference value: 20.54 +/- 1.45 grams). The data set is classed as organism-based, BGC-823. More on the design: dose 8 mg/kg, route intravenous. As to conditions: in vivo.

Data set [6] has as its system BGC-823. As to the kind of experiment: Antitumor activity against human BGC823 cells xenografted in nude mouse assessed as reduction in tumor volume at 8 mg/kg, iv dosed 5 times. The data set is classed as functional. Set-up: scale not given: the % may be the effect or the level left. The gist of the method: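 Male nude mice (5 weeks, 18–22 g) inoculated subcutaneously with 1 × 10⁷ BGC-823 cells. At about 200 mm³ tumours, animals were randomised into four groups of eight. Each received 0.2 mL iv by tail vein; controls got 0.9% saline. Tumour volume was measured daily as 0.5 × length × width²; tumours were weighed at the end. Values are mean ± SD, n = 8.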

For data set [7], the system named is Mus musculus. As to the kind of experiment: Toxicity in human BGC823 cells xenografted nude mouse assessed as body weight changes at 8 mg/kg, iv treated on day 1 post tumor implant (reference value: 19.69 +/- 1.21 grams). Conditions: in vivo. It is filed as organism-based, BGC-823. Set-up: dose 8 mg/kg, route intravenous.
Data set [8] relates to Mus musculus. Nature of the data set: Toxicity in human BGC823 cells xenografted nude mouse assessed as body weight changes at 8 mg/kg, iv treated 3 times on day 1, day 4 and day 7 post tumor implant (reference value: 20.79 +/- 1.29 grams). It is filed as organism-based, BGC-823. More on the design: dose 8 mg/kg, route intravenous. Conditions: in vivo.
The subject of data set [9] is Mus musculus. As to the kind of experiment: Toxicity in human BGC823 cells xenografted nude mouse assessed as body weight changes at 8 mg/kg, iv treated […] on day 1, 4, 7, 10, 13 and day 16 post tumor implant (reference value: 20.12 +/- 1.52 grams). More on the design: dose 8 mg/kg, route intravenous. Conditions: in vivo. It is filed as organism-based, BGC-823.

Each structure is given as a SMILES string.

As to `CC(=O)O[C@H]1CC[C@]2(C)[C@H]3CC=C4[C@@H]5[C@@H](C)[C@H](C)CC[C@]5(C(=O)O)CC[C@@]4(C)[C@]3(C)CC[C@H]2C1(C)C` [O-ACETYLURSOLIC ACID], the IC50 in data set [1] was 92.9 µM; in the data set on BGC-823 [2], 19.4 µM; in the data set with HepG2, 37.7 µM; with HT-29, 23.9 µM.

Regarding `C[C@H]1[C@H](C)CC[C@]2(C(=O)OCC(O)CO)CC[C@]3(C)C(=CC[C@@H]4[C@@]5(C)CC[C@H](O)C(C)(C)[C@@H]5CC[C@]43C)[C@H]12` (some centres undefined), the values for the IC50 (in data set [1]; in the data set on BGC-823 [2]; with HepG2) were 154 µM, 20.5 µM and 44.2 µM, respectively.

On to `C[C@H]1[C@H](C)CC[C@]2(C(=O)O)CC[C@]3(C)C(=CC[C@@H]4[C@@]5(C)CC[C@H](O)C(C)(C)[C@@H]5CC[C@]43C)[C@H]12` [URSOLIC ACID], for which the IC50 in data set [1] came out at 93.8 µM; with BGC-823 [2], 23 µM; with HT-29, 26.3 µM.

Regarding `CC(=O)O[C@H]1CC[C@]2(C)[C@H]3CC=C4[C@@H]5[C@@H](C)[C@H](C)CC[C@]5(C(=O)OCCO)CC[C@@]4(C)[C@]3(C)CC[C@H]2C1(C)C`, the IC50 was 137 µM in [1], 17.2 µM in the data set with BGC-823 [2], 29.8 µM with HepG2 and 23.6 µM in the data set on HT-29.

Turning to `CC(=O)O[C@H]1C(=O)[C@@]2(C)[C@H]([C@H](OC(=O)c3ccccc3)[C@]3(O)C[C@H](OC(=O)[C@H](O)[C@@H](NC(=O)c4ccccc4)c4ccccc4)C(C)=C1C3(C)C)[C@]1(OC(C)=O)CO[C@@H]1C[C@@H]2O` [PACLITAXEL], the Activity was determined as 19.72 g in the data set with Mus musculus [3]; 20.17 g in the data set on Mus musculus [4]; 20.13 g in the data set with Mus musculus [5]; 15.2% in the data set with BGC-823 [6]; 18.76 g with Mus musculus [7]; 19.7 g with Mus musculus [8]. For the same compound, the Activity in the data set with Mus musculus [9] was 20.25 g. Also, the IC50 was 106 µM in data set [1], 33.1 µM with BGC-823 [2] and less than 10 µM with HT-29.
